Source: PubChem BioAssay AID623966 (The Scripps Research Institute Molecular Screening Center, 2012)
Values joined by “and” are separate entries in the source; they are usually repeats but may differ in a detail not shown here. Equal values may be shown once. Active and inactive are the calls of the source.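 How the source made its calls: active means compounds that push a bacterial single-strand DNA binding protein off labeled DNA, with IC50 up to 50 micromolar; inactive means the rest.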

molecular target: Single-stranded DNA-binding protein (Escherichia coli (strain K12)) (UniProt P0AGE0); test: E. coli SSB-ssDNA binding disruption – biochemical, fluorescence polarization, selectivity assay for HCV NS3 helicase inhibitor project, late-stage follow-up (AID 623966); conditions: E. coli SSB / Cy5-dT15 DNA
Outline: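 Test system: E. coli SSB (ssDNA-binding protein), Cy5-labelled dT15 DNA. Also added: 5 nM 5'-Cy5-labelled dT15 DNA probe, final. Technique: fluorescence polarization of Cy5 label. Read-out basis: percent displacement and IC50 from dose-response fits. Benchmarks: No-SSB wells and 200 nM dT20 competitor wells as normalization references.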

Sequence of Single-stranded DNA-binding protein (Escherichia coli (strain K12)) (P0AGE0 whole entry, looked up): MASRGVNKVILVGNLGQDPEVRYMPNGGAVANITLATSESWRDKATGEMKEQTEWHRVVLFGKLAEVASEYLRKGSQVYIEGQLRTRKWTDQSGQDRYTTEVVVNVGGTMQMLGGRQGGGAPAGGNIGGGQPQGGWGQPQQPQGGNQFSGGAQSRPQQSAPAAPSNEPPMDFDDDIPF

Going from Cc1ccc2nc(-c3ccc4nc(-c5ccc(NC(=O)c6ccc(C(C)(C)C)cc6)cc5)sc4c3)sc2c1S(=O)(=O)O to Cc1ccc(C(=O)Nc2ccc(-c3nc4ccc(-c5nc6ccc(C)c(S(=O)(=O)O)c6s5)cc4s3)cc2)cc1, the IC50 falls from 32 µM to 5 µM (6.4-fold). The second is the more potent here.

First: COc1ccc(C(=O)Nc2ccc(-c3nc4ccc(-c5nc6ccc(C)c(S(=O)(=O)O)c6s5)cc4s3)cc2)cc1
Second: Cc1ccc2nc(-c3ccc4nc(-c5ccc(NC(=O)c6ccc(F)cc6)cc5)sc4c3)sc2c1S(=O)(=O)O
The IC50 of the first is 7-fold lower: 2 µM for the first, 14 µM for the second.

Cc1ccc2nc(-c3ccc4nc(-c5ccc(NC(=O)c6ccc7nc(-c8ccc(N)cc8)sc7c6)cc5)sc4c3)sc2c1S(=O)(=O)O and Cc1ccc2nc(-c3ccc4nc(-c5ccc(NC(=O)c6ccc(N)cc6)cc5)sc4c3)sc2c1S(=O)(=O)O are the same in IC50: 3 µM for the first, 3 µM for the second.

First: Cc1ccc2nc(-c3ccc4nc(-c5ccc(NC(=O)c6ccc7nc(-c8ccc(NC(=O)OCC9c%10ccccc%10-c%10ccccc%109)cc8)sc7c6)cc5)sc4c3)sc2c1S(=O)(=O)O
Second: Cc1ccc2nc(-c3ccc(NC(=O)c4ccc(NC(=O)OCC5c6ccccc6-c6ccccc65)cc4)cc3)sc2c1S(=O)(=O)O
The IC50 of the first is 5.4-fold lower: 5 µM for the first, 27 µM for the second. The first is the more potent here.

Cc1ccc2nc(-c3ccc(NC(=O)c4ccc(NC(=O)Nc5ccccc5)cc4)cc3)sc2c1S(=O)(=O)O and Cc1ccc2nc(-c3ccc(NC(=O)c4ccc(NC(=S)Nc5ccccc5)cc4)cc3)sc2c1S(=O)(=O)O are within 1.5-fold of each other in IC50: 20 µM for the first, 23 µM for the second.

Cc1ccc2nc(-c3ccc4nc(-c5ccc(NC(=O)c6ccc(C(F)(F)F)c(F)c6)cc5)sc4c3)sc2c1S(=O)(=O)O and Cc1ccc2nc(-c3ccc4nc(-c5ccc(NC(=O)c6cc(F)ccc6C(F)(F)F)cc5)sc4c3)sc2c1S(=O)(=O)O are within 1.5-fold of each other in IC50: 10 µM for the first, 14 µM for the second.

Compared with Cc1ccc2nc(-c3ccc4nc(-c5ccc(NC(=O)c6cc(C(F)(F)F)cc(C(F)(F)F)c6)cc5)sc4c3)sc2c1S(=O)(=O)O, Cc1ccc2nc(-c3ccc4nc(-c5ccc(NC(=O)c6cc(C(F)(F)F)ccc6F)cc5)sc4c3)sc2c1S(=O)(=O)O is 3-fold lower in IC50: 36 µM for the first, 12 µM for the second. The second is the more potent here.

First: COc1ccc(S(=O)(=O)Nc2ccc(-c3nc4ccc(-c5nc6ccc(C)c(S(=O)(=O)O)c6s5)cc4s3)cc2)cc1
Second: COc1ccc(NC(=O)Nc2ccc(-c3nc4ccc(-c5nc6ccc(C)c(S(=O)(=O)O)c6s5)cc4s3)cc2)cc1
The IC50 of the first is 2.5-fold higher: 10 µM for the first, 4 µM for the second.

First: Cc1ccc2nc(-c3ccc4nc(-c5ccc(NC(=O)c6ccc(C(F)(F)F)cc6)cc5)sc4c3)sc2c1S(=O)(=O)O
Second: Cc1ccc2nc(-c3ccc4nc(-c5ccc(NC(=O)Nc6ccc(C(F)(F)F)cc6)cc5)sc4c3)sc2c1S(=O)(=O)O
The IC50 of the first is 3.8-fold lower: 4 µM for the first, 15 µM for the second. The first is the more potent here.

Cc1ccc2nc(-c3ccc4nc(-c5ccc(NC(=S)Nc6ccccc6)cc5)sc4c3)sc2c1S(=O)(=O)O and Cc1ccc2nc(-c3ccc4nc(-c5ccc(NC(=O)Nc6ccccc6)cc5)sc4c3)sc2c1S(=O)(=O)O are within 1.5-fold of each other in IC50: 7 µM for the first, 6 µM for the second.

Going from Cc1ccc2nc(-c3ccc4nc(-c5ccc(NC(=O)c6cccc7ccccc67)cc5)sc4c3)sc2c1S(=O)(=O)O to Cc1ccc2nc(-c3ccc4nc(-c5ccc(NC(=O)c6ccccc6)cc5)sc4c3)sc2c1S(=O)(=O)O, the IC50 falls from 9 µM to 4 µM (2.2-fold). The second is the more potent here.

Going from Cc1ccc2nc(-c3ccc4nc(-c5ccc(NC(=O)c6ccc(Br)cc6)cc5)sc4c3)sc2c1S(=O)(=O)O to Cc1ccc2nc(-c3ccc4nc(-c5ccc(NC(=O)c6ccc(Cl)cc6)cc5)sc4c3)sc2c1S(=O)(=O)O, the IC50 rises from 27 µM to 46 µM (1.7-fold). The first is the more potent here.

Cc1ccc2nc(-c3ccc(NC(=O)c4ccc(NC(=O)c5ccc(N)cc5)cc4)cc3)sc2c1S(=O)(=O)O and Cc1ccc2nc(-c3ccc(NC(=O)c4ccc(NC(=O)c5ccc(C(F)(F)F)cc5)cc4)cc3)sc2c1S(=O)(=O)O are within 1.5-fold of each other in IC50: 17 µM for the first, 23 µM for the second.

Compared with Cc1ccc(NC(=O)Nc2ccc(-c3nc4ccc(-c5nc6ccc(C)c(S(=O)(=O)O)c6s5)cc4s3)cc2)cc1, Cc1ccc2nc(-c3ccc4nc(-c5ccc(NC(=O)Nc6ccc(Cl)cc6)cc5)sc4c3)sc2c1S(=O)(=O)O is 2-fold lower in IC50: 10 µM for the first, 5 µM for the second.

Going from CC(=O)Nc1ccc(-c2nc3ccc(-c4nc5ccc(C)c(S(=O)(=O)O)c5s4)cc3s2)cc1 to Cc1ccc2nc(-c3ccc4nc(-c5ccc(NC(=O)c6ccc(N(C)C)cc6)cc5)sc4c3)sc2c1S(=O)(=O)O, the IC50 falls from 17 µM to 4 µM (4.2-fold). The second is the more potent here.

First: Cc1ccc2nc(-c3ccc4nc(-c5ccc(NC(=O)Nc6ccc(F)cc6)cc5)sc4c3)sc2c1S(=O)(=O)O
Second: COC(=O)c1ccc(C(=O)Nc2ccc(-c3nc4ccc(-c5nc6ccc(C)c(S(=O)(=O)O)c6s5)cc4s3)cc2)cc1
The IC50 of the first is 5.5-fold higher: 11 µM for the first, 2 µM for the second.

Cc1ccc2nc(-c3ccc4nc(-c5ccc(NC(=O)c6c(F)cccc6C(F)(F)F)cc5)sc4c3)sc2c1S(=O)(=O)O and Cc1ccc2nc(-c3ccc4nc(-c5ccc(NC(=O)c6ccccc6C(F)(F)F)cc5)sc4c3)sc2c1S(=O)(=O)O are the same in IC50: 13 µM for the first, 13 µM for the second.

Going from Cc1ccc2nc(-c3ccc4nc(-c5ccc(N(C)C(=O)c6ccc7ccccc7c6)cc5)sc4c3)sc2c1S(=O)(=O)O to Cc1ccc2nc(-c3ccc4nc(-c5ccc(NCc6ccccc6)cc5)sc4c3)sc2c1S(=O)(=O)O, the IC50 falls from 9 µM to 5 µM (1.8-fold). The second is the more potent here.

With Cc1ccc2nc(-c3ccc(NC(=O)c4ccc(NC(=O)c5ccc(NC(=O)OCC6c7ccccc7-c7ccccc76)cc5)cc4)cc3)sc2c1S(=O)(=O)O the IC50 was 7 µM.

With Cc1ccc2nc(-c3ccc(NC(=O)c4ccc(NC(=O)c5ccccc5)cc4)cc3)sc2c1S(=O)(=O)O the IC50 was “inactive”.
Cc1ccc2nc(-c3ccc4nc(-c5ccc(NC(=O)c6cccc(C(F)(F)F)c6)cc5)sc4c3)sc2c1S(=O)(=O)O was tested, and the IC50 was > 100 µM (inactive).
Cc1ccc2nc(-c3ccc4nc(-c5ccc(NC(=O)c6cc(F)cc(C(F)(F)F)c6)cc5)sc4c3)sc2c1S(=O)(=O)O was tested, and the IC50 was > 100 µM (inactive).
With Cc1ccc2nc(-c3ccc4nc(-c5ccc(NC(=O)c6ccncc6)cc5)sc4c3)sc2c1S(=O)(=O)O the IC50 was “inactive”.
With Cc1ccc2nc(-c3ccc4nc(-c5ccc(NC(=O)c6ccc(Cl)c(Cl)c6)cc5)sc4c3)sc2c1S(=O)(=O)O the IC50 was > 100 µM (inactive).
In the case of Cc1ccc2nc(-c3ccc4nc(-c5ccc(NC(=O)c6ccc7ccccc7c6)cc5)sc4c3)sc2c1S(=O)(=O)O, the IC50 is reported as 22 µM and 28 µM.
For Cc1ccc2nc(-c3ccc4nc(-c5ccc(NC(=O)c6ccc(CNC(=O)OCC7c8ccccc8-c8ccccc87)cc6)cc5)sc4c3)sc2c1S(=O)(=O)O, the IC50 was “inactive”.
In the case of Cc1ccc2nc(-c3ccc(NC(=O)c4ccc(NS(=O)(=O)c5ccccc5)cc4)cc3)sc2c1S(=O)(=O)O, the IC50 is reported as > 100 µM (inactive).
With Cc1ccc2nc(-c3ccc4nc(-c5ccc(NC(=O)c6cccc(Cl)c6)cc5)sc4c3)sc2c1S(=O)(=O)O the IC50 was > 100 µM (inactive).
With Cc1ccc2nc(-c3ccc4nc(-c5ccc(NC(=O)c6cccc(C(F)(F)F)c6F)cc5)sc4c3)sc2c1S(=O)(=O)O the IC50 was “inactive”.
Cc1ccc2nc(-c3ccc4nc(-c5ccc(NC(=O)c6ccc(NC(=O)OCC7c8ccccc8-c8ccccc87)cc6)cc5)sc4c3)sc2c1S(=O)(=O)O was tested, and the IC50 was > 100 µM (inactive).
In the case of Cc1ccc2nc(-c3ccc4nc(-c5ccc(NC(=O)c6cccnc6)cc5)sc4c3)sc2c1S(=O)(=O)O, the IC50 is reported as > 100 µM (inactive).
